Screening results (PubChem BioAssay)
SR-BI DiI-HDL act = activators of SR-BI mediated DiI-HDL uptake, primary screen, ldlA[mSR-BI] CHO cells, DiI fluorescence; 3 h; 100 = double the neutral-control signal; activation, % at 12.5 µM; hit rate 0.096% among 320,000; AID 504775, 2011;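 active = mean replicate activation of at least 60% and every replicate at or above 60%; inconclusive = mean or all-replicate condition met, but not both; inactive = mean below 60% and not all replicates reaching 60%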;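 also: 0% = median plate neutral-control signal and 100% = twice that signal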
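Assay system: CHO ldlA[mSR-BI] cells, LDL receptor-null, SR-BI overexpressing; medium: Ham's F12 with 0.5% BSA, HEPES 25 mM, pH 7.4; also added: DiI-HDL 10 µg/mL; timing: 3 h uptake period with compound, 37 °C; signal: DiI fluorescence, bottom read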
Glyco luc inh = increase of ERlucT glycosylation luciferase signal, primary screen, N-linked glycosylation inhibitor project, D54 ERlucT cells, luminescence, set 2 | D54 ERlucT glycosylation luciferase reporter, 24 h; percent of 100 nM tunicamycin response | reporter increase, % at 12.5 µM | hit rate 0.23% among 360,000;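 active = mean luciferase reporter signal, scaled so untreated is 0 and the glycosylation-blocking control 100, at or above a set limit in every replicate; inconclusive = mean reaches the limit but not every replicate does; inactive = mean below the limit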;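 also: luciferase carries N-glycosylation sites so blocking glycosylation raises the light; 0% = median of neutral control wells and 100% = median of 100 nM tunicamycin wells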
Env fusion inh = inhibitors of HIV-1 Env-driven cell-cell fusion, primary screen, HeLa-JRFL effector, CEM21 target cells, luciferase; inhibition, % at 12.3 µM; hit rate 1.1% among 360,000;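 active = mean replicate inhibition score of at least 50 and every replicate individually at or above 50; inconclusive = only one of the two criteria met; inactive = mean below 50 and not all replicates reaching 50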;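 also: 0% = plate neutral controls and 100% = maraviroc near 300 nM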
SR-BI HDL uptake = inhibitors of SR-BI mediated HDL lipid uptake, primary screen, ldlA[mSR-BI] cells, fluorescence, single point; ldlA[mSR-BI] CHO cells, DiI-HDL uptake fluorescence, 3 h; inhibition, % at 12.5 µM; hit rate 0.96% among 320,000;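 active = mean replicate inhibition of at least 70% and a set share of replicates each scoring 70 or more; inconclusive = meets just one of the two criteria; inactive = fails both criteria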;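 also: 0% = median of neutral control wells and 100% = median of positive control wells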
PglD DTNB = C. jejuni PglD acetyltransferase inhibitors, primary screen, biochemical, DTNB colorimetric, single point. hit rate 0.098% among 360,000. AID 602405, 2012. UDP-N-acetylbacillosamine N-acetyltransferase PglD (Campylobacter jejuni). inhibition, % at 12.5 µM. purified PglD enzyme, DTNB colorimetric CoA detection; in the data active = inhibition above about 16%, passing the limit was not always enough; inconclusive = no clear call, values can overlap the other calls
Rtt109 HAT inh = inhibitors of C. albicans Rtt109/Vps75 HAT, primary screen, biochemical, ThioGlo CoA-SH fluorescence, plate reader; Histone acetyltransferase RTT109 (Candida albicans (strain SC5314 / ATCC MYA-2876)), …; purified Rtt109/Vps75, 4 h; inhibition, % at 34.9 µM; hit rate 0.16% among 330,000; AID 540336, 2011;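 active = inhibition of at least 50% in every replicate; inconclusive = best replicate reaches 50% inhibition but some replicates fall short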
Target sequence (Q5AAJ8 whole entry, looked up): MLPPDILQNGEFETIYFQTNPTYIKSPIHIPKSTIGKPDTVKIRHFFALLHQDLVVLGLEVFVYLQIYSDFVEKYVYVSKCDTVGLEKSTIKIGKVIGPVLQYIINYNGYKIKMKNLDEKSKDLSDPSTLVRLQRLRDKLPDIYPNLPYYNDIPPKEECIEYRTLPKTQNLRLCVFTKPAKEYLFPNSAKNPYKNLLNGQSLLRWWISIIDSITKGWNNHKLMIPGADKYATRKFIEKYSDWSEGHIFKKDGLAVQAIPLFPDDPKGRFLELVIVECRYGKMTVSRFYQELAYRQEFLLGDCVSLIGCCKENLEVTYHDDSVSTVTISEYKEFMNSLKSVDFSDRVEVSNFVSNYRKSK
Active calls of the source: *; ? = inconclusive; . = not tested or not shown; [ ] = dose if it differs, or a comment. Shown are actives, neighbours in structure and some others; about 1.9% of the full set was active somewhere.

SMILES | SR-BI DiI-HDL act | Glyco luc inh | Env fusion inh | SR-BI HDL uptake | PglD DTNB | Rtt109 HAT inh
CCOC(=O)c1csc(N)c1-c1ccc([N+](=O)[O-])cc1 | 69* | 0 | 5 | -69 | 6 | -2
CCNC(=O)C[C@H]1CC[C@H]2[C@H](COc3ccc(NC(=O)Nc4cccc(OC)c4)cc3C(=O)N2C)O1 | . | . | -8[16.7 µM] | . | 0 | .
CN(c1ccccc1)c1ccc(/C=C/[N+](=O)[O-])cc1 | -18 | -20 | -214 | 18 | . | -6
CCOC(=O)C1=C(C)NC(=S)NC1c1ccc(OCC(=O)N2CCCCC2)cc1 (centres undefined) | -73 | -2 | -5 | 73* | -4 | 1
Cc1ccc(S(=O)(=O)N(C)C[C@@H]2OCCCC[C@@H](C)Oc3ccc(NC(=O)Nc4ccccc4)cc3C(=O)N([C@@H](C)CO)C[C@@H]2C)cc1 | . | . | 3[16.7 µM] | . | 2 | .
O=C(NCC(=O)N(c1ccc(F)cc1)C(C(=O)NC1CCCC1)c1cccnc1)c1cccs1 (centres undefined) | 6 | 1 | 9 | -6 | -3 | 0
COc1ccc(NC(=O)N2CCN(c3nc4ccccc4n3C(C)C)CC2)cc1 | -81 | 3 | 16 | 81* | . | -5
CCS(=O)(=O)N1Cc2ccccc2CC1C(=O)NCC12CC3CC(CC(C3)C1)C2 (centres undefined) | -16 | -1 | 86* | 16 | 6 | -3
Cc1ccc(Nc2nc3ccccc3nc2Nc2c(C)n(C)n(-c3ccccc3)c2=O)cc1 | -92 | -3 | 4 | 92* | . | .
COc1ccc(N(CC(=O)NCCSCc2ccc(Cl)cc2)S(C)(=O)=O)cc1Cl | -5 | -2 | 121* | 5 | -11 | 10
COc1ccc(C2c3c(-c4ccccc4O)n[nH]c3C(=O)N2CCc2ccc(OC)c(OC)c2)cc1 (centres undefined) | -23 | -2 | 91* | 23 | 0 | 7
CC(C)n1c(NCCc2ccccc2)nc2c1c(=O)n(C)c(=O)n2C | -2 | -10 | 110* | 2 | -6 | 3
O=C(C[C@@H]1C[C@@H]2c3cc(NC(=O)C4CCOCC4)ccc3O[C@@H]2[C@H](CO)O1)NCCc1ccccc1 | . | . | 63*[16.7 µM] | . | 0 | .
Cc1ccc(C)c(OCC(O)CN2CCN(CCN3C(=O)c4cccc5cccc(c45)C3=O)CC2)c1 (centres undefined) | -64 | 57* | -112 | 64 | . | 5
Cc1ccc(S(=O)(=O)N2CCC(C(=O)N3CCCCCCC3)CC2)cc1C | . | -1 | -5 | . | . | .
Cc1ccc(S(=O)(=O)N[C@H]2CC[C@@H](CCNC(=O)C3CC3)O[C@@H]2CO)cc1 | . | . | -2[16.7 µM] | . | -9 | .
COc1cccc(CNC(=O)COc2cc3c(c4oc(=O)cc(C)c24)CCC(C)(C)O3)c1 | -77 | 4 | . | 77* | -2 | -4
Cc1cccc(C)c1-n1c(C)cc(/C=N/NC(=O)CSc2ncccn2)c1C | -18 | -3 | -8 | 18 | . | 3
COc1ccccc1N1CCN(CCOc2c(OC)cccc2OC)CC1 | 37 | 0 | 63* | -37 | . | 0
O=C(CNC(=O)c1ccncc1)N/N=C/c1ccccc1[N+](=O)[O-] | 4 | 1 | -2 | -4 | . | .
CCOC(=O)c1cc(NC(=O)N2CCOCC2)c(C)nc1C | 3 | 0 | . | -3 | 2 | 3
COc1ccccc1C#Cc1ccc2c(c1)O[C@@H](CN(C)Cc1ccccc1)[C@H](C)CN([C@H](C)CO)S2(=O)=O | . | . | 44[16.7 µM] | . | 2 | .
CCOC(=O)C1CCCN(c2cc(=O)n(C3CCCCC3)c(=O)[nH]2)C1 (centres undefined) | 17 | 0 | -2 | -17 | . | 59*
CCOC(=O)c1nc(Nc2ccc(N3CCC(C)CC3)cc2)c2ccccc2n1 | . | -10 | 62* | . | 1 | 20
C[C@@H]1CN([C@@H](C)CO)C(=O)c2cc(NC(=O)c3ccccc3)ccc2O[C@@H](C)CCCCO[C@H]1CN(C)CC1CCCCC1 | . | . | 63*[16.7 µM] | . | 2 | .
SMILES | SR-BI DiI-HDL act | Glyco luc inh | Env fusion inh | SR-BI HDL uptake | PglD DTNB | Rtt109 HAT inh
O=C(C[C@@H]1C=C[C@H](NC(=O)c2ccccc2)[C@H](CO)O1)NCc1ccc(Oc2ccccc2)cc1 | . | . | 61*[16.7 µM] | . | 3 | .
O=S(=O)(NCCN1CCCC1)c1ccc(Br)cc1 | 62* | 1 | -9 | -62 | -2 | 0
O=C(NC1CCCC1)C(c1ccncc1)N(Cc1cccs1)C(=O)c1csnn1 (centres undefined) | -4 | 2 | . | 4 | 1 | -3
CSc1ncccc1C(=O)Nc1ncc(C)s1 | -11 | 4 | -9 | 11 | 1 | -4
Cc1ccc2[nH]c3c(=O)[nH]ncc3c2c1 | 4 | 0 | 66* | -4 | -2 | -1
CN(C)CCCNC(=O)C[C@@H]1CC[C@H]2[C@@H](COC[C@@H](O)CN2Cc2ccc(Cl)c(Cl)c2)O1 | . | . | 8[16.7 µM] | . | -2 | .
COc1ccc(/C=N/N=C/c2ccc(OC)cc2)cc1 | 10 | 3 | -12 | -10 | -4 | -5
Cn1cc(C(=O)c2ccc(Cl)cc2Cl)cc1C(=O)N/N=C(\N)COc1cccc(C(F)(F)F)c1 | -81 | -1 | . | 81* | 0 | -6
C[C@@H]1CN([C@@H](C)CO)S(=O)(=O)c2ccc(C3=CCCCC3)cc2O[C@H]1CN(C)CC1CC1 | . | . | 13[16.7 µM] | . | . | .
Nc1nonc1-n1nnc(C(=O)N/N=C/c2ccccc2F)c1-c1cccs1 | -74 | 0 | -1 | 74* | -5 | 0
CCOc1ccc(CNC(=O)CCCc2cn(C)c3ccccc23)cc1 | -85 | 0 | 6 | 85* | 5 | 1
O=C(Nc1ccccc1C(=O)O)c1cccc(NC(=O)c2ccccc2Cl)c1 | -34 | 2 | -65 | 34 | -5 | 1
COc1cccc(NC(=O)N(C)C[C@H]2OCc3ccccc3-c3c(n(C)c4ccccc34)C(=O)N([C@@H](C)CO)C[C@@H]2C)c1 | . | . | 55*[16.7 µM] | . | 1 | .
COc1ccc(CN(C)C[C@@H]2Oc3c(NC(=O)NC4CCCCC4)cccc3C(=O)N([C@H](C)CO)C[C@H]2C)cc1 | . | . | . | . | -4 | .
CCOC(=O)N/N=C/c1cn(CCCOc2ccc(C)cc2)c2ccccc12 | -72 | -5 | 29 | 72* | 5 | 47
COC(=O)C1=C(C)N(Cc2ccccc2)C(=S)N[C@H]1c1ccccc1 | 9 | -4 | -11 | -9 | -1 | 6
CCOC(=O)c1c2c(n(Cc3ccccc3)c1C)C(=O)C(=O)c1ccccc1-2 | -33 | -23 | 78* | 33 | . | 1
Cc1cc(OCC(=O)Nc2ccncc2)cc(C)c1Br | 5 | -1 | 46* | -5 | -2 | 9
